{"source": "paper PMC4835239", "about": "(Leukemia & lymphoma, 2015)", "key": {"[1]": {"system": "chymotrypsin-like proteasome activity of CLL cells", "test": "Proteasome activity assay in CLL cells from patient samples", "format": "in vivo, human", "procedure,_shortened": "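Chymotrypsin-like proteasome activity was measured in CLL cells from patient whole blood with a validated commercial assay. Samples were taken at screening, pre- and post-dose day 1, pre-dose day 2, and pre- and post-dose days 8 and 9 of cycle 1. Dosing was a 30-min IV infusion, 20 mg/m2 on days 1–2, then 27, 36, 45 or 56 mg/m2 by cohort from day 8.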"}, "[2]": {"system": "relapsed/refractory CLL or small lymphocytic lymphoma (SLL)", "test": "Response assessment by IWCLL 2008 criteria", "format": "in vivo, human", "conditions": "all patients"}, "[3]": {"system": "patients with relapsed/refractory CLL or small lymphocytic lymphoma (SLL)", "test": "Phase I dose-escalation trial: toxicity assessment", "format": "in vivo"}, "CLL cells [4]": {"system": "CLL cells", "conditions": "cited from earlier work"}, "CLL": {"system": "CLL", "conditions": "patients with CLL; cited from earlier work"}, "myeloma cells": {"system": "myeloma cells", "conditions": "bortezomib; cited from earlier work"}, "CLL cells [5]": {"system": "CLL cells", "conditions": "bortezomib; cited from earlier work"}}, "note": "“Also recorded” adds a separate entry of the source."}
{"compound": "CC(C)C[C@H](NC(=O)[C@H](CCc1ccccc1)NC(=O)CN1CCOCC1)C(=O)N[C@@H](Cc1ccccc1)C(=O)N[C@@H](CC(C)C)C(=O)[C@@]1(C)CO1", "note": "[Carfilzomib]", "values": [{"measurement": "Chymotrypsin-like proteasome activity", "setting": "[1]; by 24 hours after dosing", "result": "partially recovered; also recorded: recovered partially"}, {"measurement": "Chymotrypsin-like proteasome activity", "setting": "[1]; by day 8", "result": "rebound higher than pretreatment levels; also recorded: completely"}, {"measurement": "Objective partial or complete responses (IWCLL 2008)", "setting": "[2]", "result": "No objective partial or complete responses were observed"}, {"measurement": "Maximum tolerated dose (MTD)", "setting": "[3]; doses up to 56 mg/m^2 twice weekly for 3 weeks of a 4 week cycle", "result": "No maximum tolerated dose of carfilzomib was identified"}, {"measurement": "Dyspnea, incidence", "setting": "[3]; grade 3, total n=19", "result": "1 number of patients"}, {"measurement": "Febrile neutropenia, incidence", "setting": "[3]; grade 3, total n=19", "result": "1 number of patients"}, {"measurement": "Grade of electrolyte disturbances", "setting": "[3]; human, in vivo", "result": "≤ 2", "unit": "grade"}, {"measurement": "Infusion reaction or tumor lysis syndrome", "setting": "[3]; in vivo", "result": "No patient experienced an infusion reaction or tumor lysis syndrome"}, {"measurement": "Cytotoxicity against CLL cells in vitro", "setting": "CLL cells [4]", "result": "significant cytotoxicity"}, {"measurement": "Effect of human serum on cytotoxic activity against CLL cells", "setting": "CLL cells [4]; human versus fetal bovine serum", "result": "unaffected by human serum"}]}
{"compound": "CC(C)C[C@H](NC(=O)[C@H](Cc1ccccc1)NC(=O)c1cnccn1)B(O)O", "note": "[bortezomib]", "values": [{"measurement": "Objective clinical responses", "setting": "CLL", "result": "no objective clinical responses"}]}
{"compound": "O=c1c(O)c(-c2ccc(O)c(O)c2)oc2cc(O)cc(O)c12", "note": "[quercetin]", "values": [{"measurement": "Level of quercetin required to inhibit apoptosis", "setting": "myeloma cells", "result": 40, "unit": "μm"}, {"measurement": "Level of quercetin required to inhibit apoptosis", "setting": "CLL cells [5]", "result": 20, "unit": "μm"}]}
